# From ChEMBL document CHEMBL3046951, “Volatile constituents from the leaves of Callicarpa japonica Thunb. and their antibacterial activities” (2004)
# Key:
# Assay type in all cases: functional
# Vibrio parahaemolyticus [1] = experiment: Antimicrobial activity against Vibrio parahaemolyticus ATCC 33844 assessed as growth inhibition rate at 5.32 mg/l after 72 hr by spectrophotometry; details: ATCC 33844, 72 h, read-out: GI
# Bacillus cereus [2] = experiment: Antimicrobial activity against Bacillus cereus ATCC 11778 assessed as growth inhibition rate at 5.32 mg/l after 72 hr by spectrophotometry; details: ATCC 11778, 72 h, read-out: GI
# Summary of the method: (§1)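 Pure volatile compounds (purity >95%; one at 90%) were tested against B. cereus ATCC 11778. The strain was grown at 30 °C in nutrient broth for 24 h, then subcultured for 18 h. Optical density was read in a Bioscreen C every 24 h for 72 h, with 10% Tween 80 as the control.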
# Escherichia coli [3] = experiment: Antimicrobial activity against Escherichia coli O157:H7 ATCC 43894 assessed as growth inhibition rate at 5.32 mg/l after 72 hr by spectrophotometry; details: O157:H7 ATCC 43894, 72 h, read-out: GI
# Listeria monocytogenes [4] = experiment: Antimicrobial activity against Listeria monocytogenes ATCC 19111 assessed as growth inhibition rate at 5.32 mg/l after 72 hr by spectrophotometry; details: ATCC 19111, 72 h, read-out: GI
# Summary of the method: (§2)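 L. monocytogenes was grown at 30 °C in tryptic soy broth, subcultured for 18 h, and exposed to pure volatile compounds (>95% purity). Growth was followed by Bioscreen C optical density every 24 h for 72 h against a 10% Tween 80 control.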
# Salmonella typhimurium [5] = experiment: Antimicrobial activity against Salmonella enterica subsp. enterica serovar Typhimurium ATCC 14028 assessed as growth inhibition rate at 5.32 mg/l after 72 hr by spectrophotometry; details: ATCC 14028, 72 h, read-out: GI
# Staphylococcus aureus [6] = experiment: Antimicrobial activity against Staphylococcus aureus ATCC 25923 assessed as growth inhibition rate at 5.32 mg/l after 72 hr by spectrophotometry; details: ATCC 25923, 72 h, read-out: GI
# Bacillus cereus [7] = experiment: Antimicrobial activity against Bacillus cereus ATCC 11778 assessed as growth inhibition rate at 10.36 mg/l after 72 hr by spectrophotometry; details: ATCC 11778, 72 h, read-out: GI; summary of the method: as §1
# Staphylococcus aureus [8] = experiment: Antimicrobial activity against Staphylococcus aureus ATCC 25923 assessed as growth inhibition rate at 10.36 mg/l after 72 hr by spectrophotometry; details: ATCC 25923, 72 h, read-out: GI
# Vibrio parahaemolyticus [9] = experiment: Antimicrobial activity against Vibrio parahaemolyticus ATCC 33844 assessed as growth inhibition rate at 10.36 mg/l after 72 hr by spectrophotometry; details: ATCC 33844, 72 h, read-out: GI
# Listeria monocytogenes [10] = experiment: Antimicrobial activity against Listeria monocytogenes ATCC 19111 assessed as growth inhibition rate at 10.36 mg/l after 72 hr by spectrophotometry; details: ATCC 19111, 72 h, read-out: GI; summary of the method: as §2
# Salmonella typhimurium [11] = experiment: Antimicrobial activity against Salmonella enterica subsp. enterica serovar Typhimurium ATCC 14028 assessed as growth inhibition rate at 10.36 mg/l after 72 hr by spectrophotometry; details: ATCC 14028, 72 h, read-out: GI
# Summary of the method: (§3)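 Salmonella Typhimurium ATCC 14028 grown in nutrient broth at 30 °C, precultured 24 h, then subcultured 1:100 for 18 h before testing. Single volatile compounds (>95% pure) were added. OD was read every 24 h over 72 h in a Bioscreen C, with 10% Tween 80 as the comparison control.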
# Escherichia coli [12] = experiment: Antimicrobial activity against Escherichia coli O157:H7 ATCC 43894 assessed as growth inhibition rate at 10.36 mg/l after 72 hr by spectrophotometry; details: O157:H7 ATCC 43894, 72 h, read-out: GI
# Listeria monocytogenes [13] = experiment: Antimicrobial activity against Listeria monocytogenes ATCC 19111 assessed as growth inhibition rate at 43.2 mg/l after 72 hr by spectrophotometry; details: ATCC 19111, 72 h, read-out: GI; summary of the method: as §2
# Escherichia coli [14] = experiment: Antimicrobial activity against Escherichia coli O157:H7 ATCC 43894 assessed as growth inhibition rate at 43.2 mg/l after 72 hr by spectrophotometry; details: O157:H7 ATCC 43894, 72 h, read-out: GI
# Staphylococcus aureus [15] = experiment: Antimicrobial activity against Staphylococcus aureus ATCC 25923 assessed as growth inhibition rate at 43.2 mg/l after 72 hr by spectrophotometry; details: ATCC 25923, 72 h, read-out: GI
# Vibrio parahaemolyticus [16] = experiment: Antimicrobial activity against Vibrio parahaemolyticus ATCC 33844 assessed as growth inhibition rate at 43.2 mg/l after 72 hr by spectrophotometry; details: ATCC 33844, 72 h, read-out: GI
# Salmonella typhimurium [17] = experiment: Antimicrobial activity against Salmonella enterica subsp. enterica serovar Typhimurium ATCC 14028 assessed as growth inhibition rate at 43.2 mg/l after 72 hr by spectrophotometry; details: ATCC 14028, 72 h, read-out: GI; summary of the method: as §3
# Bacillus cereus [18] = experiment: Antimicrobial activity against Bacillus cereus ATCC 11778 assessed as growth inhibition rate at 43.2 mg/l after 72 hr by spectrophotometry; details: ATCC 11778, 72 h, read-out: GI; summary of the method: as §1
compound,measurement,setting,value
CCCCCC(O)CC (stereo not drawn) [3-OCTANOL],inhibition of growth at 5.32 µg/mL,Vibrio parahaemolyticus [1],70.7%
same,inhibition of growth at 5.32 µg/mL,Bacillus cereus [2],43%
same,inhibition of growth at 5.32 µg/mL,Escherichia coli [3],8.9%
same,inhibition of growth at 5.32 µg/mL,Listeria monocytogenes [4],21.5%
same,inhibition of growth at 5.32 µg/mL,Salmonella typhimurium [5],20.6%
same,inhibition of growth at 5.32 µg/mL,Staphylococcus aureus [6],52.6%
CC/C=C\CO [CIS-2-PENTEN-1-OL],inhibition of growth at 10.36 µg/mL,Bacillus cereus [7],20.4%
same,inhibition of growth at 10.36 µg/mL,Staphylococcus aureus [8],8.1%
same,inhibition of growth at 10.36 µg/mL,Vibrio parahaemolyticus [9],10.5%
same,inhibition of growth at 10.36 µg/mL,Listeria monocytogenes [10],0%
same,inhibition of growth at 10.36 µg/mL,Salmonella typhimurium [11],9.4%
same,inhibition of growth at 10.36 µg/mL,Escherichia coli [12],21.9%
CC/C=C\CCO [CIS-3-HEXENOL],inhibition of growth at 43.2 µg/mL,Listeria monocytogenes [13],10.3%
same,inhibition of growth at 43.2 µg/mL,Escherichia coli [14],41%
same,inhibition of growth at 43.2 µg/mL,Staphylococcus aureus [15],21.6%
same,inhibition of growth at 43.2 µg/mL,Vibrio parahaemolyticus [16],73.7%
same,inhibition of growth at 43.2 µg/mL,Salmonella typhimurium [17],56.2%
same,inhibition of growth at 43.2 µg/mL,Bacillus cereus [18],14.3%
